According to ChEMBL document CHEMBL3526002, “Tissue distribution and identification of radioactivity components at elimination phase after oral administration of [¹⁴C]CS-1036, an α-amylase inhibitor, to rats” (Drug Metab Dispos, 2013):

Key:
Design in all cases: dose 5 mg/kg, dosed compound name [14C]CS-1036, route oral
Conditions in all cases: in vivo
[1] = tested on: Spleen; assay: Drug uptake in albino F344/DuCrlCrlj rat spleen at 5 mg/kg, po after 8 hrs by liquid scintillation counting; type: ADME, organism-based
[2] = tested on: Large intestine; assay: Drug uptake in albino F344/DuCrlCrlj rat large intestine at 5 mg/kg, po after 8 hrs by liquid scintillation counting; type: ADME, organism-based
[3] = Drug uptake in albino F344/DuCrlCrlj rat thyroid gland at 5 mg/kg, po after 336 hrs by liquid scintillation counting; type: ADME, organism-based
[4] = tested on: Kidney; assay: Drug uptake in albino F344/DuCrlCrlj rat kidney assessed as ng equivalent of CS-1036 at 5 mg/kg, po after 72 hrs by liquid scintillation counting; type: ADME, organism-based
[5] = Drug uptake in albino F344/DuCrlCrlj rat trachea at 5 mg/kg, po after 1 hr by liquid scintillation counting; type: ADME, organism-based
[6] = tested on: Kidney; assay: Drug uptake in albino F344/DuCrlCrlj rat kidney at 5 mg/kg, po after 168 hrs by liquid scintillation counting; type: ADME, organism-based
[7] = tested on: Harderian gland; assay: Drug uptake in albino F344/DuCrlCrlj rat harderian gland assessed as ng equivalent of CS-1036 at 5 mg/kg, po after 24 hrs by liquid scintillation counting; type: ADME, organism-based
[8] = tested on: Small intestine; assay: Drug uptake in albino F344/DuCrlCrlj rat small intestine assessed as ng equivalent of CS-1036 at 5 mg/kg, po after 168 hrs by liquid scintillation counting; type: ADME, organism-based
[9] = tested on: Cerebellum; assay: Drug uptake in albino F344/DuCrlCrlj rat cerebellum assessed as ng equivalent of CS-1036 at 5 mg/kg, po after 1 hr by liquid scintillation counting; type: ADME, organism-based
[10] = tested on: Lung; assay: Drug uptake in albino F344/DuCrlCrlj rat lung assessed as ng equivalent of CS-1036 at 5 mg/kg, po after 4 hrs by liquid scintillation counting; type: ADME, organism-based
[11] = tested on: Adrenal gland; assay: Drug uptake in albino F344/DuCrlCrlj rat adrenal gland assessed as ng equivalent of CS-1036 at 5 mg/kg, po after 8 hrs by liquid scintillation counting; type: ADME, organism-based
[12] = Drug uptake in albino F344/DuCrlCrlj rat testis at 5 mg/kg, po after 336 hrs by liquid scintillation counting; type: ADME, organism-based
[13] = Drug uptake in albino F344/DuCrlCrlj rat epididymis assessed as ng equivalent of CS-1036 at 5 mg/kg, po after 336 hrs by liquid scintillation counting; type: ADME, organism-based
[14] = tested on: Spleen; assay: Drug uptake in albino F344/DuCrlCrlj rat spleen at 5 mg/kg, po after 24 hrs by liquid scintillation counting; type: ADME, organism-based
[15] = Drug uptake in albino F344/DuCrlCrlj rat mandibular gland at 5 mg/kg, po after 4 hrs by liquid scintillation counting; type: ADME, organism-based
[16] = Drug uptake in albino F344/DuCrlCrlj rat trachea assessed as ng equivalent of CS-1036 at 5 mg/kg, po after 8 hrs by liquid scintillation counting; type: ADME, organism-based
[17] = Drug uptake in albino F344/DuCrlCrlj rat mandibular gland assessed as ng equivalent of CS-1036 at 5 mg/kg, po after 72 hrs by liquid scintillation counting; type: ADME, organism-based
[18] = tested on: Blood; assay: Drug uptake in albino F344/DuCrlCrlj rat blood at 5 mg/kg, po after 4 hrs by liquid scintillation counting; type: ADME, organism-based
How it was run: (§1)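 Male F344/DuCrlCrlj rats (159–167 g; n = 3 per time point) received a single oral dose of [14C]CS-1036 at 5 mg/kg. Blood was taken from the abdominal aorta at 1, 4, 8, 24, 72, 168 and 336 h. Radioactivity was counted by LSC with external-standard efficiency correction. Results were converted to ng equivalent of CS-1036/ml using specific activity and sample volume, and reported as mean + S.D.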

[19] = tested on: Blood; assay: Drug uptake in albino F344/DuCrlCrlj rat blood at 5 mg/kg, po after 336 hrs by liquid scintillation counting; type: ADME, organism-based; how it was run: as §1
[20] = tested on: Liver; assay: Drug uptake in albino F344/DuCrlCrlj rat liver assessed as ng equivalent of CS-1036 at 5 mg/kg, po after 4 hrs by liquid scintillation counting; type: ADME, organism-based
[21] = tested on: Heart; assay: Drug uptake in albino F344/DuCrlCrlj rat heart assessed as ng equivalent of CS-1036 at 5 mg/kg, po after 8 hrs by liquid scintillation counting; type: ADME, organism-based
[22] = tested on: Cerebellum; assay: Drug uptake in albino F344/DuCrlCrlj rat cerebellum at 5 mg/kg, po after 1 hr by liquid scintillation counting; type: ADME, organism-based
[23] = tested on: Heart; assay: Drug uptake in albino F344/DuCrlCrlj rat heart at 5 mg/kg, po after 1 hr by liquid scintillation counting; type: ADME, organism-based
[24] = tested on: Cerebrum; assay: Drug uptake in albino F344/DuCrlCrlj rat cerebrum at 5 mg/kg, po after 168 hrs by liquid scintillation counting; type: ADME, organism-based
How it was run: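 Single oral [14C]CS-1036 at 5 mg/kg was given to male rats (159–167 g; n = 3). Cerebrum was collected after aortic bleeding at 1, 4, 8, 24, 72, 168 or 336 h, weighed, and homogenized in 2 volumes of saline. A 0.5 ml aliquot was solubilized in Soluene-350 and counted by LSC with external-standard correction. Results are in ng equivalent/g tissue from specific activity and sample weight.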

[25] = Drug uptake in albino F344/DuCrlCrlj rat skeletal muscle assessed as ng equivalent of CS-1036 at 5 mg/kg, po after 168 hrs by liquid scintillation counting; type: ADME, organism-based, Muscle tissue
[26] = Drug uptake in albino F344/DuCrlCrlj rat eyeball assessed as ng equivalent of CS-1036 at 5 mg/kg, po after 1 hr by liquid scintillation counting; type: ADME, organism-based
[27] = tested on: Harderian gland; assay: Drug uptake in albino F344/DuCrlCrlj rat harderian gland at 5 mg/kg, po after 4 hrs by liquid scintillation counting; type: ADME, organism-based
[28] = Drug uptake in albino F344/DuCrlCrlj rat eyeball at 5 mg/kg, po after 1 hr by liquid scintillation counting; type: ADME, organism-based
[29] = tested on: Spleen; assay: Drug uptake in albino F344/DuCrlCrlj rat spleen assessed as ng equivalent of CS-1036 at 5 mg/kg, po after 24 hrs by liquid scintillation counting; type: ADME, organism-based
[30] = tested on: Large intestine; assay: Drug uptake in albino F344/DuCrlCrlj rat large intestine assessed as ng equivalent of CS-1036 at 5 mg/kg, po after 4 hrs by liquid scintillation counting; type: ADME, organism-based
[31] = tested on: Lung; assay: Drug uptake in albino F344/DuCrlCrlj rat lung at 5 mg/kg, po after 24 hrs by liquid scintillation counting; type: ADME, organism-based
[32] = tested on: Zone of skin; assay: Drug uptake in albino F344/DuCrlCrlj rat skin assessed as ng equivalent of CS-1036 at 5 mg/kg, po after 1 hr by liquid scintillation counting; type: ADME, organism-based
[33] = tested on: Lung; assay: Drug uptake in albino F344/DuCrlCrlj rat lung at 5 mg/kg, po after 72 hrs by liquid scintillation counting; type: ADME, organism-based
[34] = tested on: Plasma; assay: Drug uptake in albino F344/DuCrlCrlj rat plasma assessed as ng equivalent of CS-1036 at 5 mg/kg, po after 8 hrs by liquid scintillation counting; type: ADME, organism-based
[35] = tested on: Plasma; assay: Drug uptake in albino F344/DuCrlCrlj rat plasma at 5 mg/kg, po after 8 hrs by liquid scintillation counting; type: ADME, organism-based
[36] = tested on: Zone of skin; assay: Drug uptake in albino F344/DuCrlCrlj rat skin at 5 mg/kg, po after 168 hrs by liquid scintillation counting; type: ADME, organism-based

Radiolabel recovery [1]: 84.8 ngequiv/g
Radiolabel recovery [2]: 7770 ngequiv/g
Radiolabel recovery [3]: 14.5 ngequiv/g
Radiolabel recovery [4]: 29.7 ngequiv/g
Radiolabel recovery [5]: 41.1 ngequiv/g
Radiolabel recovery [6]: 27 ngequiv/g
Radiolabel recovery [7]: 88 ngequiv/g
Radiolabel recovery [8]: 5.5 ngequiv/g
Radiolabel recovery [9]: 0.79 ngequiv/g
Radiolabel recovery [10]: 10.3 ngequiv/g
Radiolabel recovery [11]: 66.9 ngequiv/g
Radiolabel recovery [12]: 6.02 ngequiv/g
Radiolabel recovery [13]: 3.3 ngequiv/g
Radiolabel recovery [14]: 82.4 ngequiv/g
Radiolabel recovery [15]: 51.1 ngequiv/g
Radiolabel recovery [16]: 17.8 ngequiv/g
Radiolabel recovery [17]: 9.5 ngequiv/g
Radiolabel recovery [18]: 44.3 ngequiv/ml
Radiolabel recovery [19]: 5.27 ngequiv/ml
Radiolabel recovery [20]: 93 ngequiv/g
Radiolabel recovery [21]: 8.3 ngequiv/g
Radiolabel recovery [22]: 9.35 ngequiv/g
Radiolabel recovery [23]: 27.9 ngequiv/g
Radiolabel recovery [24]: 6.2 ngequiv/g
Radiolabel recovery [25]: 4.5 ngequiv/g
Radiolabel recovery [26]: 3.2 ngequiv/g
Radiolabel recovery [27]: 39.1 ngequiv/g
Radiolabel recovery [28]: 17.7 ngequiv/g
Radiolabel recovery [29]: 10.4 ngequiv/g
Radiolabel recovery [30]: 6620 ngequiv/g
Radiolabel recovery [31]: 72 ngequiv/g
Radiolabel recovery [32]: 2.2 ngequiv/g
Radiolabel recovery [33]: 51.3 ngequiv/g
Radiolabel recovery [34]: 10.8 ngequiv/ml
Radiolabel recovery [35]: 27.7 ngequiv/ml
Radiolabel recovery [36]: 53.3 ngequiv/g
SMILES: C[C@H]1O[C@@H](O[C@H]2[C@H](O)[C@@H](O)[C@@H](O[14C@H]3[14C@H](O)[14CH2]N[14C@@H]3[14CH2]O)O[C@@H]2CO)[C@H](O)[C@@H](O)[C@@H]1O
